# From ChEMBL document CHEMBL1142188, “Fitness costs of fluoroquinolone resistance in Streptococcus pneumoniae” (2007)
# Tests used:
# Streptococcus pneumoniae [1] = experiment: Antimicrobial activity against Streptococcus pneumoniae R6 transformants with parE D435N mutation in presence of reserpine
# Streptococcus pneumoniae [2] = experiment: Antimicrobial activity against Streptococcus pneumoniae R6 transformants with gyrA S81Y mutation in presence of reserpine
# Streptococcus pneumoniae [3] = experiment: Antimicrobial activity agaisnt Streptococcus pneumoniae R6 transformants with parC S79F and gyrA E85K mutation; assay type: functional
# Outline: (§1)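 MIC by Etest on tryptic soy agar with 5% sheep blood, incubated overnight at 35°C, or by serial dilution in Mueller-Hinton broth with 5% horse blood per CLSI protocols. Each assay was run twice. Strains were R6 or R6 transformed with QRDR alleles from levofloxacin-resistant clinical isolates, with mutations confirmed by PCR sequencing.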
# Streptococcus pneumoniae [4] = experiment: Antimicrobial activity against Streptococcus pneumoniae R6 transformants with parC D83Y and gyrA E85K mutation; assay type: functional; outline: as §1
# Streptococcus pneumoniae [5] = experiment: Antimicrobial activity against Streptococcus pneumoniae R6 transformants with gyrA S81F mutation in presence of reserpine
# Streptococcus pneumoniae [6] = experiment: Antimicrobial activity against Streptococcus pneumoniae R6 transformants with parE D435N and gyrA S81F mutation; assay type: functional; outline: as §1
# Streptococcus pneumoniae [7] = experiment: Antimicrobial activity against Streptococcus pneumoniae R6 transformants with parC D83Y and gyrA E85K mutation in presence of reserpine
# Streptococcus pneumoniae [8] = experiment: Antimicrobial activity against Streptococcus pneumoniae R6 transformants with parC S79F and gyrA S81Y mutation; assay type: functional; outline: as §1
# Streptococcus pneumoniae [9] = experiment: Antimicrobial activity against Streptococcus pneumoniae R6 transformants with parE D435N and gyrA S81F mutation in presence of reserpine
# Streptococcus pneumoniae [10] = experiment: Antimicrobial activity against Streptococcus pneumoniae R6 transformants with parC D83Y and gyrA S81Y mutation in presence of reserpine
# Streptococcus pneumoniae [11] = experiment: Antimicrobial activity agaisnt Streptococcus pneumoniae R6 transformants with parC D83Y and gyrA S81F mutation in presence of reserpine
# Streptococcus pneumoniae [12] = experiment: Antimicrobial activity against Streptococcus pneumoniae R6 transformants with parC S79Y and gyrA E85K mutation in presence of reserpine
# Streptococcus pneumoniae [13] = experiment: Antimicrobial activity against Streptococcus pneumoniae R6 transformants with parC S79F and gyrA E85K mutation in presence of reserpine
# Streptococcus pneumoniae [14] = experiment: Antimicrobial activity against Streptococcus pneumoniae R6 transformants with parE D435N and gyrA E85K mutation; assay type: functional; outline: as §1
# Streptococcus pneumoniae [15] = experiment: Antimicrobial activity against Streptococcus pneumoniae R6 transformants with parE D435N and gyrA S81Y mutation in presence of reserpine
# Streptococcus pneumoniae [16] = experiment: Antimicrobial activity against Streptococcus pneumoniae R6 transformants with gyrA S81F mutation; assay type: functional; outline: as §1
# Streptococcus pneumoniae [17] = experiment: Antimicrobial activity against Streptococcus pneumoniae R6 transformants with parC S79F and gyrA S81F mutation in presence of reserpine
# Streptococcus pneumoniae [18] = experiment: Antimicrobial activity against Streptococcus pneumoniae R6 transformants with parC D83Y and gyrA S81F mutation; assay type: functional; outline: as §1
# Streptococcus pneumoniae [19] = experiment: Antimicrobial activity against Streptococcus pneumoniae R6 transformants with parC S79F mutation in presence of reserpine
# Streptococcus pneumoniae [20] = experiment: Antimicrobial activity against Streptococcus pneumoniae R6 transformants with parC S79Y and gyrA S81F mutation in presence of reserpine
# Streptococcus pneumoniae [21] = experiment: Antimicrobial activity against Streptococcus pneumoniae R6 transformants with gyrA S81Y mutation; assay type: functional; outline: as §1
# Streptococcus pneumoniae [22] = experiment: Antimicrobial activity against Streptococcus pneumoniae R6 transformants with parC S79Y mutation in presence of reserpine
# Streptococcus pneumoniae [23] = experiment: Antimicrobial activity against Streptococcus pneumoniae R6 transformants with parC S79Y and gyrA S81F mutation; assay type: functional; outline: as §1
# Streptococcus pneumoniae [24] = experiment: Antimicrobial activity against Streptococcus pneumoniae R6 transformants with parC D83Y mutation; assay type: functional; outline: as §1
# Streptococcus pneumoniae [25] = experiment: Antimicrobial activity against Streptococcus pneumoniae R6 transformants with parC D83Y and gyrA S81Y mutation; assay type: functional; outline: as §1
# Streptococcus pneumoniae [26] = experiment: Antimicrobial activity against Streptococcus pneumoniae R6 transformants with parC S79Y and gyrA E85K mutation; assay type: functional; outline: as §1
# Streptococcus pneumoniae [27] = experiment: Antimicrobial activity against Streptococcus pneumoniae R6 transformants with parC S79F and gyrA S81F mutation; assay type: functional; outline: as §1
# Streptococcus pneumoniae [28] = experiment: Antimicrobial activity against Streptococcus pneumoniae R6 transformants with parE D435N and gyrA E85K mutation in presence of reserpine
# Streptococcus pneumoniae [29] = experiment: Antimicrobial activity against Streptococcus pneumoniae R6 transformants with parE D435N and gyrA S81Y mutation; assay type: functional; outline: as §1
# Streptococcus pneumoniae [30] = experiment: Antimicrobial activity against Streptococcus pneumoniae R6 transformants with parC S79F and gyrA S81Y mutation in presence of reserpine
# Streptococcus pneumoniae [31] = experiment: Antimicrobial activity against Streptococcus pneumoniae R6 transformants with parC D83Y mutation in presence of reserpine
# Streptococcus pneumoniae [32] = experiment: Antimicrobial activity against Streptococcus pneumoniae R6 transformants with parE D435N mutation; assay type: functional; outline: as §1
# Streptococcus pneumoniae [33] = experiment: Antimicrobial activity against Streptococcus pneumoniae R6 transformants with parC S79F mutation; assay type: functional; outline: as §1
# Streptococcus pneumoniae [34] = experiment: Antimicrobial activity against Streptococcus pneumoniae R6; assay type: functional; outline: as §1
# Streptococcus pneumoniae [35] = experiment: Antimicrobial activity agaisnt Streptococcus pneumoniae R6 transformants with parC S79Y mutation; assay type: functional; outline: as §1
# Streptococcus pneumoniae [36] = experiment: Antimicrobial activity against Streptococcus pneumoniae R6 transformants with gyrA E85K mutation; assay type: functional; outline: as §1
compound,measurement,setting,value
O=C(O)c1cn(C2CC2)c2cc(N3CCNCC3)c(F)cc2c1=O [CIPROFLOXACIN],MIC,Streptococcus pneumoniae [1],2 µg/mL
same,MIC,Streptococcus pneumoniae [2],2 µg/mL
same,MIC,Streptococcus pneumoniae [3],32 µg/mL
same,MIC,Streptococcus pneumoniae [4],64 µg/mL
same,MIC,Streptococcus pneumoniae [5],1 µg/mL
same,MIC,Streptococcus pneumoniae [6],32 µg/mL
same,MIC,Streptococcus pneumoniae [7],32 µg/mL
same,MIC,Streptococcus pneumoniae [8],64 µg/mL
same,MIC,Streptococcus pneumoniae [9],16 µg/mL
same,MIC,Streptococcus pneumoniae [10],32 µg/mL
same,MIC,Streptococcus pneumoniae [11],8 µg/mL
same,MIC,Streptococcus pneumoniae [12],32 µg/mL
same,MIC,Streptococcus pneumoniae [13],32 µg/mL
same,MIC,Streptococcus pneumoniae [14],< 4 µg/mL
same,MIC,Streptococcus pneumoniae [15],32 µg/mL
same,MIC,Streptococcus pneumoniae [16],1 µg/mL
same,MIC,Streptococcus pneumoniae [17],32 µg/mL
same,MIC,Streptococcus pneumoniae [18],32 µg/mL
same,MIC,Streptococcus pneumoniae [19],2 µg/mL
same,MIC,Streptococcus pneumoniae [20],32 µg/mL
same,MIC,Streptococcus pneumoniae [21],2 µg/mL
same,MIC,Streptococcus pneumoniae [22],2 µg/mL
same,MIC,Streptococcus pneumoniae [23],64 µg/mL
same,MIC,Streptococcus pneumoniae [24],3 µg/mL
same,MIC,Streptococcus pneumoniae [25],64 µg/mL
same,MIC,Streptococcus pneumoniae [26],64 µg/mL
same,MIC,Streptococcus pneumoniae [27],64 µg/mL
same,MIC,Streptococcus pneumoniae [28],< 4 µg/mL
same,MIC,Streptococcus pneumoniae [29],64 µg/mL
same,MIC,Streptococcus pneumoniae [30],32 µg/mL
same,MIC,Streptococcus pneumoniae [31],2 µg/mL
COc1c(N2CCNC(C)C2)c(F)cc2c(=O)c(C(=O)O)cn(C3CC3)c12 (centres undefined) [GATIFLOXACIN],MIC,Streptococcus pneumoniae [32],0.12 µg/mL
same,MIC,Streptococcus pneumoniae [3],≥ 4 µg/mL
same,MIC,Streptococcus pneumoniae [4],2 µg/mL
same,MIC,Streptococcus pneumoniae [6],2 µg/mL
same,MIC,Streptococcus pneumoniae [8],≥ 4 µg/mL
same,MIC,Streptococcus pneumoniae [14],0.25 µg/mL
same,MIC,Streptococcus pneumoniae [16],0.25 µg/mL
same,MIC,Streptococcus pneumoniae [18],4 µg/mL
same,MIC,Streptococcus pneumoniae [21],0.25 µg/mL
same,MIC,Streptococcus pneumoniae [23],≥ 4 µg/mL
same,MIC,Streptococcus pneumoniae [24],0.12 µg/mL
same,MIC,Streptococcus pneumoniae [25],≥ 4 µg/mL
same,MIC,Streptococcus pneumoniae [33],0.12 µg/mL
same,MIC,Streptococcus pneumoniae [34],0.12 µg/mL
same,MIC,Streptococcus pneumoniae [26],≥ 4 µg/mL
same,MIC,Streptococcus pneumoniae [27],≥ 4 µg/mL
same,MIC,Streptococcus pneumoniae [35],0.12 µg/mL
same,MIC,Streptococcus pneumoniae [29],≥ 4 µg/mL
same,MIC,Streptococcus pneumoniae [36],0.25 µg/mL
CO/N=C1\CN(c2nc3c(cc2F)c(=O)c(C(=O)O)cn3C2CC2)CC1CN (centres undefined) [GEMIFLOXACIN],MIC,Streptococcus pneumoniae [32],0.06 µg/mL
same,MIC,Streptococcus pneumoniae [3],1 µg/mL
same,MIC,Streptococcus pneumoniae [4],0.5 µg/mL
same,MIC,Streptococcus pneumoniae [6],0.25 µg/mL
same,MIC,Streptococcus pneumoniae [8],0.5 µg/mL
same,MIC,Streptococcus pneumoniae [14],< 0.06 µg/mL
same,MIC,Streptococcus pneumoniae [16],0.12 µg/mL
same,MIC,Streptococcus pneumoniae [18],0.12 µg/mL
same,MIC,Streptococcus pneumoniae [21],0.12 µg/mL
same,MIC,Streptococcus pneumoniae [23],1 µg/mL
same,MIC,Streptococcus pneumoniae [24],0.06 µg/mL
same,MIC,Streptococcus pneumoniae [25],0.25 µg/mL
same,MIC,Streptococcus pneumoniae [33],0.06 µg/mL
same,MIC,Streptococcus pneumoniae [34],0.03 µg/mL
same,MIC,Streptococcus pneumoniae [26],1 µg/mL
same,MIC,Streptococcus pneumoniae [27],0.5 µg/mL
same,MIC,Streptococcus pneumoniae [35],0.06 µg/mL
same,MIC,Streptococcus pneumoniae [29],0.25 µg/mL
same,MIC,Streptococcus pneumoniae [36],0.06 µg/mL
C[C@H]1COc2c(N3CCN(C)CC3)c(F)cc3c(=O)c(C(=O)O)cn1c23.C[C@H]1COc2c(N3CCN(C)CC3)c(F)cc3c(=O)c(C(=O)O)cn1c23.O [LEVOFLOXACIN],MIC,Streptococcus pneumoniae [3],> 32 µg/mL
same,MIC,Streptococcus pneumoniae [4],> 32 µg/mL
same,MIC,Streptococcus pneumoniae [6],> 32 µg/mL
same,MIC,Streptococcus pneumoniae [8],> 32 µg/mL
same,MIC,Streptococcus pneumoniae [18],> 32 µg/mL
same,MIC,Streptococcus pneumoniae [21],3 µg/mL
same,MIC,Streptococcus pneumoniae [23],> 32 µg/mL
same,MIC,Streptococcus pneumoniae [25],> 32 µg/mL
same,MIC,Streptococcus pneumoniae [26],> 32 µg/mL
same,MIC,Streptococcus pneumoniae [27],> 32 µg/mL
same,MIC,Streptococcus pneumoniae [29],> 32 µg/mL
COc1c(N2C[C@@H]3CCCN[C@@H]3C2)c(F)cc2c(=O)c(C(=O)O)cn(C3CC3)c12 [MOXIFLOXACIN],MIC,Streptococcus pneumoniae [3],8 µg/mL
same,MIC,Streptococcus pneumoniae [4],4 µg/mL
same,MIC,Streptococcus pneumoniae [6],4 µg/mL
same,MIC,Streptococcus pneumoniae [8],4 µg/mL
same,MIC,Streptococcus pneumoniae [14],0.5 µg/mL
same,MIC,Streptococcus pneumoniae [16],0.5 µg/mL
same,MIC,Streptococcus pneumoniae [18],4 µg/mL
same,MIC,Streptococcus pneumoniae [21],> 0.5 µg/mL
same,MIC,Streptococcus pneumoniae [23],8 µg/mL
same,MIC,Streptococcus pneumoniae [25],4 µg/mL
same,MIC,Streptococcus pneumoniae [26],8 µg/mL
same,MIC,Streptococcus pneumoniae [27],8 µg/mL
same,MIC,Streptococcus pneumoniae [29],4 µg/mL
same,MIC,Streptococcus pneumoniae [36],0.25 µg/mL
